Assay [1] can be described thus: Inhibition of human platelet cytosolic phospholipase A2alpha. An outline of the steps: (§1)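 cPLA2α isolated from human platelets. Reactions were stopped after 60 min with acetonitrile/methanol/0.1 M aqueous EDTA-Na2 containing 4-undecyloxybenzoic acid as internal standard and NDGA as oxygen scavenger. Released arachidonic acid was cleaned up by solid-phase extraction and quantified by RP-HPLC with UV detection at 200 nm. Results are IC50 or % inhibition at 10 μM, as means of at least two independent determinations.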

Assay [2] is filed under the species Homo sapiens. Kind of assay: Inhibition of human platelet cytosolic phospholipase A2alpha at 10 uM. An outline of the steps: as §1

The source made the active and inactive calls. No cut-off for these calls is given here.

On to `CCCCCCCCc1ccc(OCC(Cn2ccc3cc(C(=O)O)ccc32)NC(=O)Oc2ccccc2)cc1` (racemic), for which, in assay [1], the concentration for half-maximal inhibition (IC50) – broadly, the point on the concentration scale where inhibition reaches its midpoint – is 4.6 µM. As to `CCCCCCCCc1ccc(OCC(Cn2ccc3cc(C(=O)O)ccc32)=NOC)cc1` (mixture of isomers), in assay [2], the inhibition (in general, the share of the control response that was lost under treatment) worked out at 22%. In assay [1], the IC50 is above 10 µM. As for `CCCCCCCCc1ccc(OCC(Cn2ccc3cc(C(=O)O)ccc32)NC(=O)Oc2ccccc2F)cc1` (racemic), in assay [2], the inhibition entry is “inactive”.

`CCCCCCCCc1ccc(OCC(Cn2ccc3cc(C(=O)O)ccc32)OC(=O)Nc2ccccc2)cc1` (racemic): in assay [2], the inhibition entry is “inactive”.

Consider `CCCCCCCCc1ccc(OCC(Cn2ccc3cc(C(=O)O)ccc32)NC(=O)c2ccccc2)cc1` (racemic), for which the inhibition entry in assay [2] was “inactive”. On the same count and under the same terms, with `CCCCCCCCc1ccc(OCC(Cn2ccc3cc(C(=O)O)ccc32)NC(=O)Nc2ccccc2)cc1` (racemic) the entry was “inactive”. In assay [2], `CCCCCCCCc1ccc(OCC(Cn2ccc3cc(C(=O)O)ccc32)NC(=O)Oc2ccc(Cl)cc2)cc1` (racemic) had an inhibition of 28%. For the same compound, the IC50 in assay [1] was above 10 µM. On to `CCCCCCCCc1ccc(OCC(Cn2ccc3cc(C(=O)O)ccc32)OC(C)=O)cc1` (racemic), for which, in assay [2], the inhibition result is “inactive”. As for `CCCCCCCCc1ccc(OCC(Cn2ccc3cc(C(=O)O)ccc32)NC(=O)OC)cc1` (racemic), the inhibition in assay [2] came to 21%. The compound further displayed an IC50 in assay [1] above 10 µM.

Take `CCCCCCCCc1ccc(OCC(Cn2ccc3cc(C(=O)O)ccc32)NC(C)=O)cc1` (racemic): the inhibition result in assay [2] was “inactive”.

Compound `CCCCCCCCc1ccc(OCC(Cn2ccc3cc(C(=O)O)ccc32)N=[N+]=[N-])cc1` (racemic) returned an IC50 in assay [1] of 4.3 µM. In assay [1], `CCCCCCCCc1ccc(OCC(Cn2ccc3cc(C(=O)O)ccc32)NC(=O)Oc2ccc(F)cc2)cc1` (racemic) displayed an IC50 of 1.7 µM. Compared with the last compound, the IC50 is about 2.5-fold lower. For `CCCCC/C=C\C/C=C\C/C=C\C/C=C\CCCC(=O)C(F)(F)F` [ARACHIDONYL TRIFLUOROMETHYLKETONE], it took 2.3 µM to reach half-maximal inhibition in assay [1] (IC50). As to `CCCCCCCCc1ccc(OC/C(Cn2ccc3cc(C(=O)O)ccc32)=N/O)cc1`, in assay [2], the inhibition came to 42%. For the same compound, the IC50 in assay [1] is above 10 µM. Turning to `CCCCCCCCc1ccc(OCC(Cn2ccc3cc(C(=O)O)ccc32)NC(=O)Oc2cccc(F)c2)cc1` (racemic), in assay [1], the IC50 was 5.1 µM.

Compound `CCCCCCCCc1ccc(OCC(N)Cn2ccc3cc(C(=O)O)ccc32)cc1` (racemic) gave an inhibition in assay [2] of 37%. In assay [1], this compound showed an IC50 above 10 µM. The corresponding values for `CCCCCCCCc1ccc(OC/C(Cn2ccc3cc(C(=O)O)ccc32)=N\O)cc1` are 32% and above 10 µM. For `CCCCCCCCc1ccc(OCC(Cn2ccc3cc(C(=O)O)ccc32)NC(=O)Oc2ccccc2Cl)cc1` (racemic), the inhibition result in assay [2] was “inactive”. In assay [2], `CCCCCCCCc1ccc(OCC(Cn2ccc3cc(C(=O)O)ccc32)NC(=O)Oc2ccc(OC)cc2)cc1` (racemic) came in with an inhibition of 23%. In assay [1], this compound displayed an IC50 above 10 µM. `CCCCCCCCc1ccc(OCC(Cn2ccc3cc(C(=O)O)ccc32)OS(C)(=O)=O)cc1` (racemic) showed an inhibition in assay [2] of 16%. In addition, the IC50 in assay [1] was above 10 µM. Regarding `CCCCCCCCc1ccc(OCC(Cn2ccc3cc(C(=O)O)ccc32)NC(=O)Oc2ccccc2OC)cc1` (racemic), the inhibition result in assay [2] is “inactive”. In assay [2], `CCCCCCCCc1ccc(OCC(Cn2ccc3cc(C(=O)O)ccc32)OC(=O)c2ccccc2)cc1` (racemic) had an inhibition of 18%. The same compound registered an IC50 in assay [1] above 10 µM.

The values above are taken from ChEMBL document CHEMBL1681709, “Structure-activity relationship studies on 1-(5-carboxyindol-1-yl)-propan-2-one inhibitors of human cytosolic phospholipase A2α: variation of the activated ketone moiety” (Bioorg Med Chem Lett, 2011).
